Experimental data from ChEMBL document CHEMBL5055637, “Novel C-3-(N-alkyl-aryl)-aminomethyl rifamycin SV derivatives exhibit activity against rifampicin-resistant Mycobacterium tuberculosis RpoBS522L strain and display a different binding mode at the RNAP β-subunit site compared to rifampicin” (2021).
Converted amounts (≈) assume the structure as drawn.

How the values were obtained:
[1] = tested on: Mycobacterium tuberculosis; assay: Antitubercular activity against wild type Mycobacterium tuberculosis HN878 assessed as bacterial growth inhibition measured after 5 days by serial dilution method; format: functional; conditions: HN878, 120 h, time 5 day
How it was run: (§1)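 Strains grown in Middlebrook 7H9 with OADC supplement and 0.05% w/v Tween 80. Compounds tested as 10-point 2-fold serial dilutions. Growth read as OD590 after 5 days in 7H9-OADC-Tw. Levenberg-Marquardt curve fitting gave MIC90, the concentration inhibiting growth by 90% relative to controls. Run in triplicate.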

[2] = tested on: Mycobacterium tuberculosis; assay: Antitubercular activity against wild type Mycobacterium tuberculosis H37Rv ATCC 25618 assessed as bacterial growth inhibition measured after 5 days by serial dilution method; format: functional; conditions: H37Rv ATCC 25618, 120 h, time 5 day; how it was run: as §1

| Compound | MIC90 [1] | MIC90 [2] |
| --- | --- | --- |
| CO[C@H]1/C=C/O[C@@]2(C)Oc3c(C)c(O)c4c(O)c(c(CN5CCN(CCO)CC5)c(O)c4c3C2=O)NC(=O)/C(C)=C\C=C\[C@H](C)[C@H](O)[C@@H](C)[C@@H](O)[C@@H](C)[C@H](OC(C)=O)[C@@H]1C | 0.07 µM (≈ 0.0588 µg/mL) | 0.034 µM (≈ 0.0286 µg/mL) |
| CO[C@H]1/C=C/O[C@@]2(C)Oc3c(C)c(O)c4c(O)c(c(CNCc5ccc(S(C)(=O)=O)cc5)c(O)c4c3C2=O)NC(=O)/C(C)=C\C=C\[C@H](C)[C@H](O)[C@@H](C)[C@@H](O)[C@@H](C)[C@H](OC(C)=O)[C@@H]1C | 0.096 µM (≈ 0.0859 µg/mL) | 0.039 µM (≈ 0.0349 µg/mL) |
| CO[C@H]1/C=C/O[C@@]2(C)Oc3c(C)c(O)c4c(O)c(c(CNCc5ccncc5)c(O)c4c3C2=O)NC(=O)/C(C)=C\C=C\[C@H](C)[C@H](O)[C@@H](C)[C@@H](O)[C@@H](C)[C@H](OC(C)=O)[C@@H]1C | 0.31 µM (≈ 0.254 µg/mL) | 0.075 µM (≈ 0.0613 µg/mL) |
| CO[C@H]1/C=C/O[C@@]2(C)Oc3c(C)c(O)c4c(O)c(c(CNCc5ccccc5)c(O)c4c3C2=O)NC(=O)/C(C)=C\C=C\[C@H](C)[C@H](O)[C@@H](C)[C@@H](O)[C@@H](C)[C@H](OC(C)=O)[C@@H]1C |  | 0.097 µM (≈ 0.0792 µg/mL) |
| CO[C@H]1/C=C/O[C@@]2(C)Oc3c(C)c(O)c4c(O)c(c(CNCc5cccs5)c(O)c4c3C2=O)NC(=O)/C(C)=C\C=C\[C@H](C)[C@H](O)[C@@H](C)[C@@H](O)[C@@H](C)[C@H](OC(C)=O)[C@@H]1C | 0.2 µM (≈ 0.165 µg/mL) | 0.082 µM (≈ 0.0675 µg/mL) |
| CO[C@H]1/C=C/O[C@@]2(C)Oc3c(C)c(O)c4c(O)c(c(CNCc5ccco5)c(O)c4c3C2=O)NC(=O)/C(C)=C\C=C\[C@H](C)[C@H](O)[C@@H](C)[C@@H](O)[C@@H](C)[C@H](OC(C)=O)[C@@H]1C | 0.45 µM (≈ 0.363 µg/mL) | 0.09 µM (≈ 0.0726 µg/mL) |
| COC(=O)c1ccc(CNCc2c3c(O)c4c(O)c(C)c5c(c4c2O)C(=O)[C@@](C)(O/C=C/[C@H](OC)[C@@H](C)[C@@H](OC(C)=O)[C@H](C)[C@H](O)[C@H](C)[C@@H](O)[C@@H](C)/C=C/C=C(/C)C(=O)N3)O5)cc1 | 0.53 µM (≈ 0.464 µg/mL) | 0.12 µM (≈ 0.105 µg/mL) |
| CO[C@H]1/C=C/O[C@@]2(C)Oc3c(C)c(O)c4c(O)c(c(CNCCc5c[nH]c6ccccc56)c(O)c4c3C2=O)NC(=O)/C(C)=C\C=C\[C@H](C)[C@H](O)[C@@H](C)[C@@H](O)[C@@H](C)[C@H](OC(C)=O)[C@@H]1C | 0.39 µM (≈ 0.339 µg/mL) | 0.039 µM (≈ 0.0339 µg/mL) |
| CO[C@H]1/C=C/O[C@@]2(C)Oc3c(C)c(O)c4c(O)c(c(CNCCc5ccc(O)cc5)c(O)c4c3C2=O)NC(=O)/C(C)=C\C=C\[C@H](C)[C@H](O)[C@@H](C)[C@@H](O)[C@@H](C)[C@H](OC(C)=O)[C@@H]1C | 0.22 µM (≈ 0.186 µg/mL) | 0.066 µM (≈ 0.0559 µg/mL) |
| NNC(=O)c1ccncc1 [ISONIAZID] | 0.29 µM (≈ 0.0398 µg/mL) | 0.28 µM (≈ 0.0384 µg/mL) |
| CO[C@H]1/C=C/O[C@@]2(C)Oc3c(C)c(O)c4c(O)c(c(/C=N/N5CCN(C)CC5)c(O)c4c3C2=O)NC(=O)/C(C)=C\C=C\[C@H](C)[C@H](O)[C@@H](C)[C@@H](O)[C@@H](C)[C@H](OC(C)=O)[C@@H]1C [RIFAMPIN] | 0.02 µM (≈ 0.0165 µg/mL) | 0.0045 µM (≈ 0.0037 µg/mL) |
